Measurements pooled from the literature.
Compare with care: the assays were run in different laboratories.
Target: Casein kinase I isoform epsilon (CSNK1E, Homo sapiens, UniProt P49674)

O=c1c2ccccc2[nH]c(=S)n1CCN1CCC(=C(c2ccc(F)cc2)c2ccc(F)cc2)CC1
remaining activity (enzyme activity, inhibitor; 0.5 µM): 100%

CN([C@@H]1CCc2c(CC(=O)O)c3ccccc3n2C1)S(=O)(=O)c1ccc(F)cc1
remaining binding (cell-free assay, competition with immobilised ligand; 1 µM): 90%

Cn1c2c(Cl)c(Cl)ccc2c2cc(N)[nH]c(=O)c21
ΔTm (thermal stability, DSF; 10 µM): 0.5 °C

O=C(Nc1cnn(-c2csc(C(=O)NC3COC3)c2)c1)Nc1c(F)cccc1Cl
remaining activity (enzyme activity, inhibitor; 5 µM): 88.6%

O=C1NC(=O)c2cc(Nc3ccc(F)cc3)c(Nc3ccc(F)cc3)cc21
remaining activity (enzyme activity, inhibitor; 0.5 µM): 98%

O=C(NCCCNc1nc(Nc2cccc(NC(=O)N3CCCC3)c2)ncc1I)c1cccs1
inhibition (enzyme activity, inhibitor; 1 µM): -16%

CC(C)(C)c1nc2c(s1)c1nc(N)ncc1c1ccc(NS(=O)(=O)c3c(F)cccc3F)c(F)c12
remaining activity (enzyme activity, inhibitor, radiometric; 1 µM): 84%

CC(C)(O)c1cncc(-c2nc3ccc(F)cc3n2C2CC2)c1
remaining binding (cell-free assay, competition with immobilised ligand; 1 µM): 100%

N#CCCc1ccc2c(c1)-c1[nH]c3ccc([N+](=O)[O-])cc3c1CC(=O)N2
remaining signal (cell-free assay; 0.5 µM): 91.4%

O=C(Nc1cccnn1)N1CC(C/C=C/c2cncc(Oc3ccc(C(F)(F)F)cn3)n2)C1
remaining binding (cell-free assay, competition with immobilised ligand; 1 µM): 100%

Cn1c2c(Cl)c(Cl)ccc2c2cc[nH]c(=O)c21
ΔTm (thermal stability, DSF; 10 µM): 1 °C

COc1cc2c(N3CCN(C(=O)Nc4ccc(OC(C)C)cc4)CC3)ncnc2cc1OCCCN1CCCCC1
remaining signal (cell-free assay; 0.5 µM): 99.1%

Cc1ccc(C(=O)Nc2ccc(CN3CCN(C)CC3)c(C(F)(F)F)c2)cc1C#Cc1cnc2cccnn12
remaining activity (enzyme activity, inhibitor; 23.5 nM): 88%

O=C(N1CCS(=O)(=O)CC1)N1C[C@H](c2ccc(OC(F)(F)F)cc2)C[C@H](c2nc(C3CC3)no2)C1
remaining binding (cell-free assay, competition with immobilised ligand; 1 µM): 100%

COc1cc2ncnc(Nc3ccc(Oc4ccccc4)cc3C)c2cc1OC
inhibition (enzyme activity, inhibitor; 1 µM): 2%

CC/C(=N\NC(=O)NCc1cccc(O)c1)c1ccc(O)c(C)c1O
inhibition (enzyme activity, inhibitor; 0.1 µM): 3.6%

CCN1/C(=C/C(C)=O)Sc2ccc(OC)cc21
remaining activity (enzyme activity; 0.5 µM): 60.1%

CCOC(=O)c1cc2cc(-c3cc(C(=O)NCc4ccc(C(=O)O)cc4)nn3C)ccc2[nH]1
remaining binding (cell-free assay, competition with immobilised ligand; 0.1 µM): 100%

O=c1cc(-c2cccc3c2Sc2ccccc2S3)oc(N2CCOCC2)c1
remaining activity (enzyme activity, inhibitor; 0.5 µM): 104%

CNCc1ccccc1-c1csc([C@H](C)Nc2nc(C)nc3cc(OC)c(OC)cc23)c1
remaining binding (cell-free assay, competition with immobilised ligand; 1 µM): 91%

C[C@@H]1CCN(C(=O)CC#N)C[C@@H]1N(C)c1ncnc2[nH]ccc12
remaining activity (enzyme activity, inhibitor; 0.5 µM): 101%

CC1(C)NC(=O)c2[nH]c3c(Cl)c(Cl)ccc3c2C1C#N (centres unmarked)
ΔTm (thermal stability, DSF; 10 µM): 1.8 °C

CCS(=O)(=O)c1cc2cc(C[C@@](O)(CC(C)(C)c3ccc(F)cc3C(N)=O)C(F)(F)F)[nH]c2cn1
remaining binding (cell-free assay, competition with immobilised ligand; 1 µM): 97%
